Data reported in ChEMBL document CHEMBL1152300, “Ligand specificity of constitutive androstane receptor as probed by induced-fit docking and mutagenesis” (J Med Chem, 2008).
One block for each compound: values may come before it.

Tests used:
[1] = target: T1, Nuclear receptor subfamily 1 group I member 3 (Mus musculus, UniProt O35627, Y336A); test: Enhancement of steroid receptor coactivator 1 binding to mouse CAR Y336A mutant […] at 10 uM by yeast two-hybrid assay; type: cell-based
Method in brief: (§1)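 Yeast two-hybrid: yeast expressing wild-type or mutant mouse CAR LBD plus SRC-1 or NCoR, selected on SD medium lacking Leu and Trp. Pooled colonies treated with DMSO or test chemical for 3.5 h. β-Galactosidase normalized to cell density. SRC-1 reference: wild-type + DMSO = 100. NCoR reference: 10 µM androstenol = 100. Mean ± SD, two independent determinations, each in triplicate.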

[2] = target: T2, Nuclear receptor subfamily 1 group I member 3 (Mus musculus, UniProt O35627, T350M); test: Enhancement of steroid receptor coactivator 1 binding to mouse CAR T350M mutant […] at 10 uM by yeast two-hybrid assay; type: cell-based; method in brief: as §1
[3] = target: T3, Nuclear receptor subfamily 1 group I member 3 (Mus musculus, UniProt O35627, F171A); details: HEK293, mouse
[4] = target: T4, Nuclear receptor subfamily 1 group I member 3 (Mus musculus, UniProt O35627, L353A); test: Enhancement of nuclear co-repressor receptor binding to mouse CAR L353A mutant […] at 10 uM by yeast two-hybrid assay; type: cell-based; method in brief: as §1
[5] = target: T5, Nuclear receptor subfamily 1 group I member 3 (Mus musculus, UniProt O35627, L212A); test: Effect on steroid receptor co-activator 1 binding to mouse CAR L212A mutant […] at 10 uM by yeast two-hybrid assay; type: cell-based; details: read-out: Activity
Method in brief: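 Yeast two-hybrid assay. Yeast co-expressing wild-type or mutant mouse CAR LBD and the SRC-1 partner were selected on SD plates lacking leucine and tryptophan. Random colonies were pooled and amplified, then treated with DMSO or test chemical for 3.5 h. β-galactosidase activity was normalized to cell density and set relative to wild-type mCAR + SRC-1 with DMSO (=100). Mean ± standard deviation of two determinations, each in triplicate.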

[6] = target: T6, Nuclear receptor subfamily 1 group I member 3 (Mus musculus, UniProt O35627, F171L); test: Activation of mouse CAR F171L mutant expressed in HEK293 cells at 10 uM by mammalian one-hybrid assay; type: cell-based; details: read-out: Activity
Method in brief: (§2)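 GAL4-DBD fused to mouse CAR LBD (residues 118-358), wild-type or point mutant, cotransfected with UASx4-tk-luc reporter and pCMVβ into HEK293 cells. Cells were exposed to final 1 µM, 2 µM or 10 µM test chemical, or 0.1% v/v DMSO, for 24 h after transfection. Luciferase was normalized to β-galactosidase and set against empty GAL4 vector (=1.0). Mean ± standard deviation, three independent experiments.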

[7] = target: T3, Nuclear receptor subfamily 1 group I member 3; test: Decrease in nuclear co-repressor receptor binding to mouse CAR F171A mutant […] at 10 uM by yeast two-hybrid assay; type: cell-based; details: read-out: Activity
Method in brief: (§3)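 Yeast expressing wild-type or mutant mouse CAR LBD plus NCoR, selected on SD plates lacking leucine and tryptophan. Pooled colonies treated with DMSO or compound for 3.5 h. β-Galactosidase activity normalized to cell density. Reference is 10 µM androstenol (=100). Mean ± SD of two independent determinations, each in triplicate.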

[8] = target: T7, Nuclear receptor subfamily 1 group I member 3 (Mus musculus, UniProt O35627, S251L); test: Activation of mouse CAR S251L mutant expressed in HEK293 cells at 10 uM by mammalian one-hybrid assay; type: cell-based; details: hek293, 10 µM
Method in brief: (§4)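 GAL4 DBD fused to mouse CAR LBD (residues 118-358), wild type or point mutant, cotransfected with UASx4-tk-luc reporter and pCMVβ into HEK293 cells. Cells cultured with DMSO (0.1% v/v) or compound (final 1, 2 or 10 µM). Lysed 24 h post-transfection. Luciferase normalized to β-galactosidase, expressed relative to empty GAL4 vector (=1.0). Mean ± SD, three independent experiments.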

[9] = target: T8, Nuclear receptor subfamily 1 group I member 3 (Mus musculus, UniProt O35627, T350A); test: Activation of mouse CAR T350A mutant expressed in HEK293 cells at 10 uM by mammalian one-hybrid assay; type: cell-based; details: hek293, 10 µM; method in brief: as §4
[10] = target: T7, Nuclear receptor subfamily 1 group I member 3; test: Decrease in steroid receptor coactivator 1 binding to mouse CAR S251L mutant […] at 2 uM by yeast two-hybrid assay; type: cell-based; details: read-out: Activity; method in brief: as §1
[11] = target: T5, Nuclear receptor subfamily 1 group I member 3; test: Activation of mouse CAR L212A mutant expressed in HEK293 cells at 2 uM by mammalian one-hybrid assay; type: cell-based; details: hek293, 2 µM; method in brief: as §2
[12] = target: T6, Nuclear receptor subfamily 1 group I member 3; test: Enhancement of nuclear co-repressor receptor binding to mouse CAR F171L mutant […] at 2 uM by yeast two-hybrid assay; type: cell-based; method in brief: as §1
[13] = target: T9, Nuclear receptor subfamily 1 group I member 3 (Mus musculus, UniProt O35627, L253F); test: Decrease in nuclear co-repressor receptor binding to mouse CAR L253F mutant […] at 2 uM by yeast two-hybrid assay; type: cell-based; details: read-out: Activity; method in brief: as §1
[14] = target: T9, Nuclear receptor subfamily 1 group I member 3; test: Decrease in mouse CAR L253F mutant activation expressed in HEK293 cells at 2 uM by mammalian one-hybrid assay; type: cell-based; details: read-out: Activity; method in brief: as §2
[15] = target: T1, Nuclear receptor subfamily 1 group I member 3; test: Decrease in steroid receptor coactivator 1 binding to mouse CAR Y336A mutant […] at 2 uM by yeast two-hybrid assay; type: cell-based; details: read-out: Activity; method in brief: as §1
[16] = target: T10, Nuclear receptor subfamily 1 group I member 3 (Mus musculus, UniProt O35627, N175A); test: Decrease in mouse CAR N175A mutant activation expressed in HEK293 cells at 2 uM by mammalian one-hybrid assay; type: cell-based; details: read-out: Activity; method in brief: as §2
[17] = target: T10, Nuclear receptor subfamily 1 group I member 3; test: Decrease in mouse CAR N175A mutant activation expressed in HEK293 cells at 1 uM by mammalian one-hybrid assay; type: cell-based; details: read-out: Activity; method in brief: as §4
[18] = target: T8, Nuclear receptor subfamily 1 group I member 3; test: Decrease in mouse CAR T350A mutant activation expressed in HEK293 cells at 1 uM by mammalian one-hybrid assay; type: cell-based; details: read-out: Activity; method in brief: as §4
[19] = target: T2, Nuclear receptor subfamily 1 group I member 3; test: Decrease in mouse CAR T350M mutant activation expressed in HEK293 cells at 1 uM by mammalian one-hybrid assay; type: cell-based; details: read-out: Activity; method in brief: as §4
[20] = target: T3, Nuclear receptor subfamily 1 group I member 3; test: Effect on steroid receptor co-activator 1 binding to mouse CAR F171A mutant […] at 1 uM by yeast two-hybrid assay; type: cell-based; details: read-out: Activity
Method in brief: as §3, with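 “SRC-1,” for “NCoR,”, “wild-type CAR + SRC-1 with DMSO” for “10 µM androstenol”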

[21] = target: T7, Nuclear receptor subfamily 1 group I member 3; test: Decrease in mouse CAR S251L mutant activation expressed in HEK293 cells at 1 uM by mammalian one-hybrid assay; type: cell-based; details: read-out: Activity; method in brief: as §4
[22] = target: T4, Nuclear receptor subfamily 1 group I member 3; test: Decrease in mouse CAR L353A mutant activation expressed in HEK293 cells at 1 uM by mammalian one-hybrid assay; type: cell-based; details: read-out: Activity; method in brief: as §4
[23] = target: T6, Nuclear receptor subfamily 1 group I member 3; test: Effect on steroid receptor co-activator 1 binding to mouse CAR F171L mutant […] at 1 uM by yeast two-hybrid assay; type: cell-based; details: read-out: Activity
Method in brief: as §3, with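 “SRC-1,” for “NCoR,”, “wild-type CAR + SRC-1 with DMSO” for “10 µM androstenol”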

T5 sequence (O35627 whole entry L212A, the tested form may be a part): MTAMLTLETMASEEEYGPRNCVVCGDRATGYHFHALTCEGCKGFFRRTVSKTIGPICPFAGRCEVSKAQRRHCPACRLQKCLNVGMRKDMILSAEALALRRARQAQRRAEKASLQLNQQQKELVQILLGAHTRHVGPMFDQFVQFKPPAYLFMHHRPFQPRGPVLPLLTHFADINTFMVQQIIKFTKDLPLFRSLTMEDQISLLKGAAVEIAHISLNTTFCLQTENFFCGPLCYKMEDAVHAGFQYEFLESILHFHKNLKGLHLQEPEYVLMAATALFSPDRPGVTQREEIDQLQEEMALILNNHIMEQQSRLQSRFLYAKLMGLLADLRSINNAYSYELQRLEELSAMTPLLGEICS
T3 sequence (O35627 whole entry F171A): as the sequence (O35627 whole entry L212A, the tested form may be a part) above, with F171A, A212L counted along it
T6 sequence (O35627 whole entry F171L, the tested form may be a part): as the sequence (O35627 whole entry L212A, the tested form may be a part) above, with F171L, A212L counted along it
T7 sequence (O35627 whole entry S251L, the tested form may be a part): as the sequence (O35627 whole entry L212A, the tested form may be a part) above, with A212L, S251L counted along it
T2 sequence (O35627 whole entry T350M): as the sequence (O35627 whole entry L212A, the tested form may be a part) above, with A212L, T350M counted along it
T1 sequence (O35627 whole entry Y336A, the tested form may be a part): as the sequence (O35627 whole entry L212A, the tested form may be a part) above, with A212L, Y336A counted along it
T10 sequence (O35627 whole entry N175A): as the sequence (O35627 whole entry L212A, the tested form may be a part) above, with N175A, A212L counted along it
T8 sequence (O35627 whole entry T350A): as the sequence (O35627 whole entry L212A, the tested form may be a part) above, with A212L, T350A counted along it
T4 sequence (O35627 whole entry L353A): as the sequence (O35627 whole entry L212A, the tested form may be a part) above, with A212L, L353A counted along it
T9 sequence (O35627 whole entry L253F): as the sequence (O35627 whole entry L212A, the tested form may be a part) above, with A212L, L253F counted along it

- Activity [1]: > 150%
- Activity [2]: > 50%
- activity at 10 µM [3]: < 50%
SMILES: COc1ccccc1CC(CC(=O)Cc1ccccc1)OC (centres undefined)

- Activity [4]: >= 50%
- activity at 10 µM [5]: < 50%
- activity at 10 µM [6]: < 50%
SMILES: COc1ccc(C(=O)CCCc2ccccc2)cc1

SMILES: C[C@]12CC[C@@H](O)C[C@@H]1CC[C@@H]1[C@@H]2CC[C@]2(C)C=CC[C@@H]12 [ANDROSTENOL]
- activity at 10 µM [5]: < 50%
- inhibition at 10 µM [7]: ≥ 50%
- Activity [8]: < 50%
- Activity [9]: < 50%

- inhibition at 2 µM [10]: ≥ 50%
- Activity [11]: < 50%
- Activity [12]: > 150%
- inhibition at 2 µM [13]: ≥ 50%
- inhibition at 2 µM [14]: 50%
- inhibition at 2 µM [15]: ≥ 50%
- inhibition at 2 µM [16]: 50%
SMILES: Clc1ccccc1C(c1ccccc1)(c1ccccc1)n1ccnc1 [CLOTRIMAZOLE]

SMILES: Clc1cnc(Oc2ccc(Oc3ncc(Cl)cc3Cl)cc2)c(Cl)c1
- inhibition at 1 µM [17]: < 50%
- inhibition at 1 µM [18]: < 50%
- inhibition at 1 µM [19]: 50%
- activity at 1 µM [20]: < 50%
- inhibition at 1 µM [21]: < 50%
- inhibition at 1 µM [22]: 50%
- activity at 1 µM [23]: < 50%
